Several values for one entry are separate records, joined by “and”; a condition that tells them apart may be missing. Equal values may be shown once. Activity calls are given as the source filed them.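 Rule for the calls: active = viability falling with dose, half-maximal potency at or under ten times the top valid dose; inconclusive = flat partial loss of viability, or an unreliable curve fit; inactive = the rest, including a rising signal.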
tested on: DRD (HRASV12 BJ) fibroblasts viability, Alamar Blue, 48 h; assay: DRD BJ cell killing, Ras synthetic lethality – DRD BJ fibroblasts, HRASV12, dry powder, set 2, dose response (AID 493050); details: not given
In short: (§1)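 Material: engineered HRASV12-transformed BJ fibroblasts (DRD); Input: 1000 cells per well; Incubation: 48 h compound, 37 °C, 5% CO2, ~16 h Alamar Blue; Detection: Alamar Blue fluorescence, excitation 544 nm, emission 590 nm.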

SMILES | AC50
O=C(c1ccc([N+](=O)[O-])o1)N1CCN(C(c2ccccc2)c2ccccc2)CC1 | 19.4 µM
Cc1onc(C(=O)N2CCN(C(c3ccc(Cl)cc3)c3ccc(Cl)cc3)CC2)c1[N+](=O)[O-] | 0.107 µM
Cc1onc(C(=O)N2CCN(C(c3ccccc3)c3ccccc3)CC2)c1[N+](=O)[O-] | 4.75 µM and 1.71 µM
Cc1onc(C(=O)N2CCCN(C(c3ccccc3)c3ccccc3)CC2)c1[N+](=O)[O-] | 1.1 µM
Cc1onc(C(=O)N2CCN(C(c3ccc(F)cc3)c3ccc(F)cc3)CC2)c1[N+](=O)[O-] | 0.226 µM
COc1ccc(C(c2ccc(OC)cc2)N2CCN(C(=O)c3ccc([N+](=O)[O-])o3)CC2)cc1 | 8.37 µM
O=C(NCCNC(c1ccccc1)c1ccccc1)c1ccc([N+](=O)[O-])o1 | 8.27 µM
O=C(c1ccc([N+](=O)[O-])o1)N1CCCN(C(c2ccccc2)c2ccccc2)CC1 | 46.5 µM
Cc1onc(C(=O)NCCNC(c2ccccc2)c2ccccc2)c1[N+](=O)[O-] | 16 µM
O=C(c1ccc([N+](=O)[O-])o1)N1CCN(C(c2ccc(F)cc2)c2ccc(F)cc2)CC1 | 13.1 µM
Cc1onc(C(=O)N2CCN(C(c3ccccc3)c3ccc(Cl)cc3)CC2)c1[N+](=O)[O-] (centres undefined) | 0.21 µM
COc1ccc(C(c2ccc(OC)cc2)N2CCN(C(=O)c3noc(C)c3[N+](=O)[O-])CC2)cc1 | 1.85 µM

tested on: not listed separately; assay: as above; details: DRD (HRASV12 BJ) fibroblasts viability, Alamar Blue, 48 h; at 48 µM (top of the series)
In short: as §1

SMILES | activity change, negative = viability loss
Cc1onc(C(=O)N2CCN(C(c3ccccc3)c3ccccc3)CC2)c1Br | 8.89% (inactive)
Cc1ccc(C(=O)N2CCN(C(c3ccccc3)c3ccccc3)CC2)c([N+](=O)[O-])c1 | 15.7% (inactive)
Cc1onc(C(=O)N2CCN(C(c3ccccc3)c3ccccc3)CC2)c1N | 1.23% (inactive)
CC(=O)Nc1c(C(=O)N2CCN(C(c3ccccc3)c3ccccc3)CC2)noc1C | 5.57% (inactive)
O=[N+]([O-])c1ccc(CN2CCN(C(c3ccccc3)c3ccccc3)CC2)o1 | -0.32% (inactive)
Cc1oc(C)c(C(=O)N2CCN(C(c3ccccc3)c3ccccc3)CC2)c1C | 11.7% (inactive)
Cc1onc(C(=O)N2CCN(C(c3ccncc3)c3ccncc3)CC2)c1[N+](=O)[O-] | 1.3% (inactive)
Cc1onc(C(=O)N2CCN(C(c3ccccc3)c3ccccc3)CC2)c1C | 10.5% (inactive)
O=C(c1noc2ccccc12)N1CCN(C(c2ccccc2)c2ccccc2)CC1 | 4.79% (inactive)
Cc1onc(C(=O)N2CCN(C(c3ccccc3)c3ccccc3)CC2)c1NS(C)(=O)=O | 2.79% (inactive)
Cc1onc(C(=O)N2CCN(C(c3ccccn3)c3ccccn3)CC2)c1[N+](=O)[O-] | 3.35% (inactive)
CC(C)c1onc(C(=O)N2CCN(C(c3ccccc3)c3ccccc3)CC2)c1[N+](=O)[O-] | 4.37% (inactive)

same assay, conditions: DRD (HRASV12 BJ) fibroblasts viability, Alamar Blue, 48 h; at 68 µM (top of the series)

SMILES | activity change, negative = viability loss
Cc1cc(C(=O)N2CCN(Cc3ccccc3)CC2)no1 | -2.15% (inactive)
CCOC(=O)N1CCN(C(=O)c2noc(C)c2[N+](=O)[O-])CC1 | 6.53% (inactive)
COc1ccccc1N1CCN(C(=O)c2noc(C)c2[N+](=O)[O-])CC1 | 0.386% (inactive)
Cc1onc(C(=O)NCc2ccc(F)cc2)c1[N+](=O)[O-] | 0.881% (inactive)
Cc1onc(C(=O)N2CCOCC2)c1[N+](=O)[O-] | 4.86% (inactive)

Source: PubChem BioAssay AID493050 (Broad Institute, 2011)
